The IC50 is the concentration at which inhibition is half-maximal.

This is an account of results in ChEMBL document CHEMBL1139026, “Lipolanthionine peptides act as inhibitors of TLR2-mediated IL-8 secretion. Synthesis and structure-activity relationships” (J Med Chem, 2006).

Format in all cases: functional, cell-based
The target of assay [1] is T1, Toll-like receptor 2 (Homo sapiens, UniProt O60603). Put plainly: Inhibition of TLR2-mediated IL-8 secretion in THP-1 cells. An outline of the steps:
(§1)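 THP-1 cells, 4 × 10⁴ per well in RPMI 1640/10% FCS, were preincubated with peptides (0.78–25 µM, from 10 mM DMSO stocks) for 10 min at 37 °C. Pam3Cys-SK4-OH (50 nM) was then added for 5 h at 37 °C. IL-8 in cell-free supernatants was measured by matched-pair ELISA against DMSO-matched agonist controls. Triplicates, SD shown.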

The subject of assay [2] is THP-1. Put plainly: Cytotoxicity against THP1 cells by MTT assay. Summed up: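 THP-1 cells (RPMI 1640 with 10% FCS, 37 °C, 5% CO2) were exposed to lipolanthionine peptides plus Pam3Cys-SK4-OH (50 nM) for 5 h. After part of the supernatant was removed for ELISA, MTT (1 mg/mL) was added for 4 h. Formazan was dissolved in 10% SDS in 10 mM HCl. A570 was read relative to untreated control cells.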
In general terms: Tetrazolium assays rely on reduction of a dye to a coloured formazan, in cell work by metabolically active cells.

Assay [3] addresses T1, Toll-like receptor 2. Put plainly: Inhibition of TLR2 agonist Pam3Cys-Ser-(Lys)4-OH-mediated IL8 secretion in THP1 cells at 25 uM. Conditions: THP-1. An outline of the steps: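 THP-1 cells, 4 × 10⁴ per well, were preincubated for 10 min at 37 °C with peptide at a single 25 µM concentration (from 10 mM DMSO stock), with or without Pam3Cys-SK4-OH (50 nM), then incubated 5 h at 37 °C. IL-8 was measured by ELISA in cell-free supernatants and expressed relative to agonist plus equal-solvent control. Triplicates, SD.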

The target of assay [4] is T1, Toll-like receptor 2. Put plainly: Inhibition of TLR2 agonist Pam3Cys-Ser-(Lys)4-OH-mediated IL8 secretion in THP1 cells. Details: scale not given: the % may be the effect or the level left. To be noted: for Activity: THP-1. An outline of the steps: as §1

Activity calls are given as the source filed them. The rule behind the calls is not given here. Residues, ends and D or L forms follow the SMILES beside them. *: point of attachment. X5 = CCCCCCCCCCCCCCCCCCCC(=O)N[C@@H](C*)C(=O)NCCCCCCCCCCCCCCCC; X2 = CCCCCCCCCCCCCCCCCC(=O)N[C@@H](C*)C(=O)NCCCCCCCCCCCCCCCC; X6 = CCCCCCCCCCCCCC(=O)N[C@@H](C*)C(=O)NCCCCCCCCCCCC; X3 = CCCCCCCCCCCCCC(=O)N[C@@H](C*)C(=O)NCCCCCCCCCC; X4 = CCCCCCCCCCCCCC(=O)N[C@@H](C*)C(=O)NCCCCCCCC; X7 = CCCCCCCCCCCCCC(=O)N[C@@H](C*)C(=O)NCCCCCC; Arachidoyl = CCCCCCCCCCCCCCCCCCCC(=O)*; Stearoyl = CCCCCCCCCCCCCCCCCC(=O)*; Myristoyl = CCCCCCCCCCCCCC(=O)*

T1 sequence (O60603 whole entry): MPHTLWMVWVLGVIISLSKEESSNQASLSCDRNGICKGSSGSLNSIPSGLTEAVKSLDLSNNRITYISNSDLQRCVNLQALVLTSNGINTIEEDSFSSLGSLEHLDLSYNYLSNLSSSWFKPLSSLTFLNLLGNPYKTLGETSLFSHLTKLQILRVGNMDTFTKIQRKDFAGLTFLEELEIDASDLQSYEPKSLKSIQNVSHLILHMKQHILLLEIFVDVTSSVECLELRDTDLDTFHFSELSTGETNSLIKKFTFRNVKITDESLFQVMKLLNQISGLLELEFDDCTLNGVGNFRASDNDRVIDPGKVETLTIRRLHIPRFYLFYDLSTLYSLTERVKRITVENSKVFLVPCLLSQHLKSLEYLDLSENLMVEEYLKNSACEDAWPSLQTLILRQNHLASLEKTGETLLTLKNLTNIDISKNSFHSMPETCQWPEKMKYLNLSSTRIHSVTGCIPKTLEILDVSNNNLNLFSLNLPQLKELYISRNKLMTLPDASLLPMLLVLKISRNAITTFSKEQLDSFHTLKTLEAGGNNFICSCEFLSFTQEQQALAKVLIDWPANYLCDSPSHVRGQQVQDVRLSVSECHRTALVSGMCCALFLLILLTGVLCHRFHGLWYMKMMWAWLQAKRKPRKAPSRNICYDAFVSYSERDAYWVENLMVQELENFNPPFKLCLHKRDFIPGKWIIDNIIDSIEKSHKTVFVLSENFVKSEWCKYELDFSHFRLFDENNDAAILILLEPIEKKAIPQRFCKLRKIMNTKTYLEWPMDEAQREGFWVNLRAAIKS

Consider `CCCCCCCCCCCCCC(=O)N[C@@H](CSC[C@H](NC(=O)CCCCCCCCCCCCC)C(=O)N[C@@H](CO)C(=O)N[C@@H](CCCCN)C(=O)N[C@@H](CCCCN)C(=O)N[C@@H](CCCCN)C(=O)N[C@@H](CCCCN)C(N)=O)C(=O)NCCCCCCCCCCCC` (Myristoyl-C(X6)SKKKK-NH2), for which, in assay [1], the outcome was Active. Besides, the result in assay [2] was inactive.
The corresponding values for `CCCCCCCCCCCCCCCCNC(=O)[C@H](CS(=O)(=O)C[C@H](NC(=O)CCCCCCCCCCCCCCC)C(=O)N[C@@H](CO)C(=O)N[C@@H](CCCCN)C(=O)N[C@@H](CCCCN)C(=O)N[C@@H](CCCCN)C(=O)N[C@@H](CCCCN)C(N)=O)NC(=O)CCCCCCCCCCCCCCC` are “Active” and “inactive”.
Take `CCCCCCCCCCCCCC(=O)N[C@@H](CSC[C@H](NC(=O)CCCCCCCCCCCCC)C(=O)N[C@@H](CO)C(=O)N[C@@H](CCCCN)C(=O)N[C@@H](CCCCN)C(=O)N[C@@H](CCCCN)C(=O)N[C@@H](CCCCN)C(N)=O)C(=O)NCCCCCC` (Myristoyl-C(X7)SKKKK-NH2): in assay [2], the result was inactive.
In the case of `CCCCCCCCCCCCCCCCNC(=O)[C@H](CSC[C@H](NC(=O)CCCCC)C(=O)N[C@@H](CO)C(=O)N[C@@H](CCCCN)C(=O)N[C@@H](CCCCN)C(=O)N[C@@H](CCCCN)C(=O)N[C@@H](CCCCN)C(N)=O)NC(=O)CCCCC`, in assay [1], the outcome was Active. Also, the outcome in assay [2] was inactive.
The matching figures for `CCCCCCCCCCCCCCCCCC(=O)N[C@@H](CSC[C@H](NC(=O)CCCCCCCCCCCCCCCCC)C(=O)N[C@@H](CO)C(=O)N[C@@H](CCCCN)C(=O)N[C@@H](CCCCN)C(=O)N[C@@H](CCCCN)C(=O)N[C@@H](CCCCN)C(N)=O)C(=O)NCCCCCCCCCCCCCCCC` (Stearoyl-C(X2)SKKKK-NH2): “Active” and “inactive”.
On to `CCCCCCCCCCCCCCCCNC(=O)[C@H](CSC[C@H](NC(=O)CCCCCCCCCCC)C(=O)N[C@@H](CO)C(=O)N[C@@H](CCCCN)C(=O)N[C@@H](CCCCN)C(=O)N[C@@H](CCCCN)C(=O)N[C@@H](CCCCN)C(N)=O)NC(=O)CCCCCCCCCCC`, for which the result in assay [3] and in assay [1] was Active. Also, the result in assay [2] was inactive.
On to `CCCCCCCCCCCCCC(=O)N[C@@H](CSC[C@@H](NC(=O)CCCCCCCCCCCCC)C(=O)N[C@@H](CO)C(=O)N[C@@H](CCCCN)C(=O)N[C@@H](CCCCN)C(=O)N[C@@H](CCCCN)C(=O)N[C@@H](CCCCN)C(N)=O)C(=O)O`, for which the outcome in assay [4] and in assay [2] was inactive. Further, the outcome in assay [1] was Active.
In the case of `CCCCCCCCCCCCCC(=O)N[C@@H](CSC[C@H](NC(=O)CCCCCCCCCCCCC)C(=O)N[C@@H](CO)C(=O)N[C@@H](CCCCN)C(=O)N[C@@H](CCCCN)C(=O)N[C@@H](CCCCN)C(=O)N[C@@H](CCCCN)C(N)=O)C(=O)NCCCCCCCCCC` (Myristoyl-C(X3)SKKKK-NH2), the result in assay [1] was Active. The result in assay [2] was inactive.
In the case of `CCCCCCCCCCCCCCCCNC(=O)[C@H](CSC[C@H](NC(=O)CCCCCCCCCCCCC)C(=O)N[C@@H](CO)C(=O)N[C@@H](CCCCN)C(=O)N[C@@H](CCCCN)C(=O)N[C@@H](CCCCN)C(=O)N[C@@H](CCCCN)C(N)=O)NC(=O)CCCCCCCCCCCCC`, the result in assay [3] and in assay [1] was Active. Also, in assay [2], the outcome was inactive.
`CCCCCCCCCCCCCCCCNC(=O)[C@H](CSC[C@H](NC(=O)CCCCCCCCCCCCCCC)C(=O)N[C@@H](CO)C(=O)N[C@@H](CCCCN)C(=O)N[C@@H](CCCCN)C(=O)N[C@@H](CCCCN)C(=O)N[C@@H](CCCCN)C(N)=O)NC(=O)CCCCCCCCCCCCCCC`: the outcome in assay [3] and in assay [1] was Active. Moreover, the outcome in assay [2] was inactive.
As to `CCCCCCCCCCCCCC(=O)N[C@H](CSC[C@@H](NC(=O)CCCCCCCCCCCCC)C(=O)N[C@@H](CO)C(=O)N[C@@H](CCCCN)C(=O)N[C@@H](CCCCN)C(=O)N[C@@H](CCCCN)C(=O)N[C@@H](CCCCN)C(N)=O)C(=O)O`, the result in assay [4] and in assay [2] was inactive. The outcome in assay [1] was Active.
Consider `CCCCCCCCCCCCCCCCNC(=O)[C@H](CSC[C@@H](NC(=O)CCCCCCCCCCCCC)C(=O)N[C@@H](CO)C(=O)N[C@@H](CCCCN)C(=O)N[C@@H](CCCCN)C(=O)N[C@@H](CCCCN)C(=O)N[C@@H](CCCCN)C(N)=O)NC(=O)CCCCCCCCCCCCC`, for which the outcome in assay [1] was Active. In addition, in assay [2], the result was inactive.
In assay [4], `CCCCCCCCCCCCCCCC(=O)O` [PALMITIC ACID] yielded an IC50 of 5 µM and an Activity of 68%.
With `CCCCCCCCCCCCCC(=O)N[C@@H](CSC[C@H](NC(=O)CCCCCCCCCCCCC)C(=O)N[C@@H](CO)C(=O)N[C@@H](CCCCN)C(=O)N[C@@H](CCCCN)C(=O)N[C@@H](CCCCN)C(=O)N[C@@H](CCCCN)C(N)=O)C(=O)O`, the result in assay [4] and in assay [2] was inactive. Also, the outcome in assay [1] was Active.
Take `CCCCCCCCCCCCCCCCNC(=O)[C@H](C[S+]([O-])C[C@H](NC(=O)CCCCCCCCCCCCCCC)C(=O)N[C@@H](CO)C(=O)N[C@@H](CCCCN)C(=O)N[C@@H](CCCCN)C(=O)N[C@@H](CCCCN)C(=O)N[C@@H](CCCCN)C(N)=O)NC(=O)CCCCCCCCCCCCCCC` (some centres undefined): the outcome in assay [1] was Active. Further, the outcome in assay [2] was inactive.
The corresponding values for `CCCCCCCCCCCCCCCCNC(=O)[C@@H](CSC[C@@H](NC(=O)CCCCCCCCCCCCC)C(=O)N[C@@H](CO)C(=O)N[C@@H](CCCCN)C(=O)N[C@@H](CCCCN)C(=O)N[C@@H](CCCCN)C(=O)N[C@@H](CCCCN)C(N)=O)NC(=O)CCCCCCCCCCCCC` are “Active” and “inactive”.
For the molecule `CCCCCCCCCCCCCCCCNC(=O)[C@@H](CSC[C@H](NC(=O)CCCCCCCCCCCCC)C(=O)N[C@@H](CO)C(=O)N[C@@H](CCCCN)C(=O)N[C@@H](CCCCN)C(=O)N[C@@H](CCCCN)C(=O)N[C@@H](CCCCN)C(N)=O)NC(=O)CCCCCCCCCCCCC`, in assay [1], the outcome was Active. The result in assay [2] was inactive.
The matching figures for `CCCCCCCCCCCCCCNC(=O)[C@H](CSC[C@H](NC(=O)CCCCCCCCCCCCC)C(=O)N[C@@H](CO)C(=O)N[C@@H](CCCCN)C(=O)N[C@@H](CCCCN)C(=O)N[C@@H](CCCCN)C(=O)N[C@@H](CCCCN)C(N)=O)NC(=O)CCCCCCCCCCCCC`: “Active” and “inactive”.
Take `CCCCCCCCCCCCCC(=O)N[C@@H](CSC[C@@H](NC(=O)CCCCCCCCCCCCC)C(=O)O)C(=O)N[C@@H](CO)C(=O)N[C@@H](CCCCN)C(=O)N[C@@H](CCCCN)C(=O)N[C@@H](CCCCN)C(=O)N[C@@H](CCCCN)C(N)=O`: the result in assay [4] and in assay [2] was inactive. In addition, in assay [1], the result was Active.
Turning to `CCCCCCCCCCCCCCCCCCCC(=O)N[C@@H](CSC[C@H](NC(=O)CCCCCCCCCCCCCCCCCCC)C(=O)N[C@@H](CO)C(=O)N[C@@H](CCCCN)C(=O)N[C@@H](CCCCN)C(=O)N[C@@H](CCCCN)C(=O)N[C@@H](CCCCN)C(N)=O)C(=O)NCCCCCCCCCCCCCCCC` (Arachidoyl-C(X5)SKKKK-NH2), the result in assay [1] was Active. For the same molecule, the outcome in assay [2] was inactive.
The corresponding values for `CCCCCCCCCCCCCC(=O)N[C@@H](CSC[C@H](NC(=O)CCCCCCCCCCCCC)C(=O)N[C@@H](CO)C(=O)N[C@@H](CCCCN)C(=O)N[C@@H](CCCCN)C(=O)N[C@@H](CCCCN)C(=O)N[C@@H](CCCCN)C(N)=O)C(=O)NCCCCCCCC` (Myristoyl-C(X4)SKKKK-NH2) are “Active” and “inactive”.
As for `CCCCCCCCCCCCCCCCCCNC(=O)[C@H](CSC[C@H](NC(=O)CCCCCCCCCCCCC)C(=O)N[C@@H](CO)C(=O)N[C@@H](CCCCN)C(=O)N[C@@H](CCCCN)C(=O)N[C@@H](CCCCN)C(=O)N[C@@H](CCCCN)C(N)=O)NC(=O)CCCCCCCCCCCCC`, the outcome in assay [1] was Active. In assay [2], the outcome was inactive.
The corresponding values for `CCCCCCCCCCCCCCCCNC(=O)[C@H](CSC[C@H](NC(=O)CCCCCCCCC)C(=O)N[C@@H](CO)C(=O)N[C@@H](CCCCN)C(=O)N[C@@H](CCCCN)C(=O)N[C@@H](CCCCN)C(=O)N[C@@H](CCCCN)C(N)=O)NC(=O)CCCCCCCCC` are “Active” and “inactive”.
On to `CCCCCCCCCCCCCCCCNC(=O)[C@H](CSC[C@H](NC(=O)CCCCCCC)C(=O)N[C@@H](CO)C(=O)N[C@@H](CCCCN)C(=O)N[C@@H](CCCCN)C(=O)N[C@@H](CCCCN)C(=O)N[C@@H](CCCCN)C(N)=O)NC(=O)CCCCCCC`, for which the outcome in assay [1] was Active. The outcome in assay [2] was inactive.
